In ChEMBL document CHEMBL2177030:
Active and inactive are the calls of the source. The rule behind the calls is not given here.

How the values were obtained:
[1] = target: T1, Gastric triacylglycerol lipase (Canis lupus familiaris) (UniProt P80035); assay: Inhibition of dog recombinant gastric lipase expressed in transgenic maize at 200 molar excess compound concentration pre-incubated for 2 hrs with enzyme before substrate addition by pH-stat technique; type: single protein; details: Stomach
T1 sequence (whole entry): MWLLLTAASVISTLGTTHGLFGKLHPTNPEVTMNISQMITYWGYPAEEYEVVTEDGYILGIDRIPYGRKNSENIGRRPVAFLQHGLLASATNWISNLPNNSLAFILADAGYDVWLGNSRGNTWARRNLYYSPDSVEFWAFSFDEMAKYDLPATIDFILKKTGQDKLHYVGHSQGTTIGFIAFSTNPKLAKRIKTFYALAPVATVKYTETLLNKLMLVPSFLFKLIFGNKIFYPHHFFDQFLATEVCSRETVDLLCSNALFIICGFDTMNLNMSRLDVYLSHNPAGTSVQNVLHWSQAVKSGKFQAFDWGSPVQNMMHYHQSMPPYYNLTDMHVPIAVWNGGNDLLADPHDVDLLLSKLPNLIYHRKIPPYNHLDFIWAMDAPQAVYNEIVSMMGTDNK

[2] = target: T2, Pancreatic lipase-related protein 2 (Cavia porcellus) (UniProt P81139); assay: Inhibition of guinea pig recombinant PLRP2 expressed in Aspergillus oryzae at 200 molar excess compound concentration pre-incubated for 2 hrs with enzyme before substrate addition by pH-stat technique
T2 sequence (whole entry): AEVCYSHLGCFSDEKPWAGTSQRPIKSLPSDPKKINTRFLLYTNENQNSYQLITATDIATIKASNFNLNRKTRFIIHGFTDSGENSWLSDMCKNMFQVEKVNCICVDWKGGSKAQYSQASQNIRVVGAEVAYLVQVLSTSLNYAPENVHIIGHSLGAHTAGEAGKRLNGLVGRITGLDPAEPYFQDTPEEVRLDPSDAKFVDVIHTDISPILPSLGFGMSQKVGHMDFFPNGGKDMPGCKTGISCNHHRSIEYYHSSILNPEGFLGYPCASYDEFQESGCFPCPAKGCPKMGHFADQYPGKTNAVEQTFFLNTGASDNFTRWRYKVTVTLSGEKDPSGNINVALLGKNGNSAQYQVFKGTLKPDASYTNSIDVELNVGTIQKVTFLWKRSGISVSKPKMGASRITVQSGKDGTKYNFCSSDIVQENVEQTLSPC

[3] = target: T3, Pancreatic triacylglycerol lipase (Homo sapiens) (UniProt P16233); assay: Inhibition of human recombinant pancreatic lipase expressed in Pichia pastoris at 200 molar excess compound concentration pre-incubated for 2 hrs with enzyme before substrate addition by pH-stat technique
T3 sequence (whole entry): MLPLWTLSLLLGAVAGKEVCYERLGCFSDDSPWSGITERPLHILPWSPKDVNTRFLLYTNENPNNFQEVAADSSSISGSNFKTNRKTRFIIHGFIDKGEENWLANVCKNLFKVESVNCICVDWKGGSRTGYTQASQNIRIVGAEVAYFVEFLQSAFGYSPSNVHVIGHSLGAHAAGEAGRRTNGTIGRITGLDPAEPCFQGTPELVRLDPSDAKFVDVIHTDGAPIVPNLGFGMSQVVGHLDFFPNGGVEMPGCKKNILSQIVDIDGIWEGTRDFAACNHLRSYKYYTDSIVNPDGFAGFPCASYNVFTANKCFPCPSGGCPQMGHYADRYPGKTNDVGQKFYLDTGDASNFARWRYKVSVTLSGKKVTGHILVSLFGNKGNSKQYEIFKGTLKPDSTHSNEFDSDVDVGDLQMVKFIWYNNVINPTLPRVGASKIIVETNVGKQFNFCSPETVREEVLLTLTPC

[4] = target: T4, Cutinase 1 (Fusarium vanettenii) (UniProt P00590); assay: Inhibition of Fusarium solani pisi cutinase assessed as half inactivation time pre-incubated with enzyme before substrate addition by pH-stat technique
T4 sequence (whole entry): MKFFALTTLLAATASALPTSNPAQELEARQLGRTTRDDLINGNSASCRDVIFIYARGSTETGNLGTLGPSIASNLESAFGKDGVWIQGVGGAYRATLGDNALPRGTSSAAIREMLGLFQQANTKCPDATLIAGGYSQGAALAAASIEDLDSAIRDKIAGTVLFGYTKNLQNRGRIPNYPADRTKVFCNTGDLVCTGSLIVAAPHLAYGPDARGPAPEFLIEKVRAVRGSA
Summary of the method: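 Cutinase was preincubated at 25 °C with inhibitor at xI 4 in 2 mM NaTDC for 1 h. Residual activity was sampled at intervals by pH-stat at 37 °C on TC4 emulsion in 2.5 mM Tris-HCl pH 8.0, 150 mM NaCl, 0.25 mM NaTDC. t1/2 was taken from the time course. Runs were done at least in duplicate.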

[5] = target: T4, Cutinase 1 (Fusarium vanettenii); assay: Inhibition of Fusarium solani pisi cutinase assessed as residual enzyme activity pre-incubated for 30 mins with enzyme before substrate addition by pH-stat technique
Summary of the method: (§1)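 Cutinase was preincubated for 30 min at 25 °C in 2 mM NaTDC, substrate absent, at inhibitor molar excess xI 2, 4, 20, 40 or 100. Residual activity was measured by pH-stat at 37 °C on TC4 emulsion at pH 8.0 with 0.25 mM NaTDC. xI50 is the molar excess giving 50% activity. Isopropanol controls were run. At least duplicate.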

[6] = system: Mycobacterium tuberculosis; assay: Inhibition of Mycobacterium tuberculosis LipY at 40 molar excess compound concentration pre-incubated for 30 mins with enzyme before substrate addition by pH-stat technique
[7] = target: Monoacylglycerol lipase (Mycobacterium tuberculosis H37Rv) (UniProt O07427); assay: Inhibition of Mycobacterium tuberculosis Rv0183 pre-incubated for 30 mins with enzyme before substrate addition by pH-stat technique
Summary of the method: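 Rv0183 was preincubated 30 min at 25 °C without NaTDC at inhibitor molar excess 2, 4, 20, 40 or 100. Residual monoglyceride lipase activity was measured by pH-stat at 37 °C with MC18 emulsion, pH 8.0, 3 mM NaTDC. xI50 was read from the residual-activity curve. Solvent controls were run. At least duplicate.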

[8] = target: T4, Cutinase 1 (Fusarium vanettenii); assay: Inhibition of Fusarium solani pisi cutinase pre-incubated for 30 mins with enzyme before substrate addition by pH-stat technique; summary of the method: as §1

Chain of Monoacylglycerol lipase (Mycobacterium tuberculosis H37Rv) (O07427 whole entry): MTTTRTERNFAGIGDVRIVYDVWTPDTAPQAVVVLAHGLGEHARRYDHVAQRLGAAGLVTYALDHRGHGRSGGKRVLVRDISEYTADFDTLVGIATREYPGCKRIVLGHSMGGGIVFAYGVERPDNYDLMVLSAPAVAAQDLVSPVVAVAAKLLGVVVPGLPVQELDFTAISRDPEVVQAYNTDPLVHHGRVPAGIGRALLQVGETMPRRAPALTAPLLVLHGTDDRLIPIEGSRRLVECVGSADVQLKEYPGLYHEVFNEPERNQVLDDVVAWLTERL

`CO[P@]1(=O)OC[C@H]2COC(=O)C2=C(C)O1` (racemic) was tested, and the inhibition [1] was “inactive”, the inhibition [2] was “inactive” and the inhibition [3] was “inactive”. For the same compound, the T1/2 [4] was 10.8 s, the Activity [5] was 6% and the inhibition [6] was 14%. The XI50 [7] was 5.22 molar excess and the XI50 [8] was 0.96 molar excess.
